Reference: publication PMC5548007 (European journal of medicinal chemistry, 2017)
Like-named read-outs stand apart in the source and are kept apart here.

Experiments:
rats = test: Acute in vivo toxicity in rats; conditions: oral 10 mg/kg
Summary of the method: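 Male Sprague-Dawley rats (250–300 g), n = 4, dosed once by oral gavage at 10 mg/kg in 5% DMSO / 40% PEG 400 / 55% saline. Dosing was part of a pharmacokinetic study, with tail-vein blood drawn at 1, 3, 6 and 24 h. Time to death after oral dosing was recorded in hours.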

[1] = Metabolic profiling by liver microsome incubation; type: in vitro ADME, human; conditions: 37 °C, 60 min, NADPH; mono-hydroxylation products by HRMS
Summary of the method: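 Pooled human liver microsomes in potassium phosphate buffer (pH 7.4) with NADPH solutions A and B were preincubated for 5 min at 37 °C. Test compound was added from a 10 mM stock and incubated for 60 min at 37 °C. Methanol stopped the reaction, and samples were centrifuged at 10,000 × g for 4 min at 4 °C. Supernatant was analysed by UHPLC with high-resolution mass spectrometry.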

[2] = Oral pharmacokinetic study in Sprague-Dawley rats; type: in vivo, rat; conditions: single oral dose 10 mg/kg
Summary of the method: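 Male Sprague-Dawley rats (250–300 g, n = 4) received a single 10 mg/kg oral gavage in 5% DMSO/40% PEG 400/55% saline. Tail-vein blood was taken into EDTA at 1, 3, 6 and 24 h, and plasma was stored at −80 °C. Plasma was extracted with chloroform/methanol (2:1) using a 13C2,15N-tamoxifen internal standard. Quantitation was by UPLC–triple-quadrupole MS/MS with a water/acetonitrile 0.05% formic acid gradient.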

PC-3 cells [3] = test: Cell cycle analysis by flow cytometry with propidium iodide staining; type: cell-based, human; conditions: for Cell cycle phase of arrest: PC-3, 28 at 5 μM, 46 at 4 μM
Summary of the method: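 PC-3 cells were seeded at 200,000/well and allowed to attach for 3 h. They were treated with test compound at 4 or 5 μM, or DMSO vehicle, at 37 °C and harvested at 16 or 24 h, including floating cells. Cells were fixed in cold 80% ethanol for 30 min at 4 °C and RNase-treated for 30 min at 37 °C. Staining used propidium iodide (50 μg/mL stock) for 30 min, and DNA content was read by flow cytometry within 0.5–1 h.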

[4] = test system: three human prostate cancer cell lines; test: Anti-proliferative potency across three prostate cancer cell lines; type: cell-based; conditions: read-out: IC50 range in three prostate cancer cell lines
Summary of the method: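 Human prostate cancer cells were grown at 37 °C in 5% CO2: PC-3 and LNCaP in RPMI-1640, DU-145 in EMEM, each with 10% FBS and 1% penicillin/streptomycin. Cells were seeded at 3,200/well and exposed to test compound for 3 days, with DMSO as vehicle control. WST-1 reagent was added for 3 h at 37 °C and absorbance read at 430 nm. IC50 came from linear inhibition over ≥5 doses, averaged over triplicates.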

PC-3 cells [5] = test: WST-1 cell proliferation assay, PC-3; type: cell-based; conditions: Homo sapiens, PC-3, 72 h, read-out: IC50 PC-3
Summary of the method: (§1)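 PC-3 and LNCaP cells grown in RPMI-1640, DU145 in EMEM, each with 10% FBS and 1% penicillin/streptomycin at 37 °C, 5% CO2. Cells seeded at 3,200/well, then exposed 3 days to at least five doses of test compound, with DMSO as vehicle control. WST-1 reagent added for 3 h at 37 °C, absorbance read at 430 nm. IC50 taken from linear inhibition plot; mean ± SD of triplicates.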

DU145 cells = test: WST-1 cell proliferation assay, DU145; type: cell-based; conditions: Homo sapiens, DU-145, 72 h, read-out: IC50 DU145
Summary of the method: as §1

LNCaP cells = test: WST-1 cell proliferation assay, LNCaP; type: cell-based; conditions: Homo sapiens, 72 h, read-out: IC50 LNCaP
Summary of the method: as §1

[6] = mice, single oral dose 1 mg/kg; cited from earlier work
PC-3 cells [7] = conditions: cited from earlier work

In the case of CCn1c(/C=C/C(=O)/C=C/c2sc(C)nc2C(F)(F)F)nc2ccccc21 [Compd 49, (1E,4E)-1-(1-Ethyl-1H-benzo[d]imidazol-2-yl)-5-(2-methyl-4-(trifluoromethyl)thiazol-5-yl)penta-1,4-dien-3-one], the “Acute in vivo toxicity (tolerability)” value (rats) is reported as “without observed toxicity” and the “Major metabolic products detected after microsomal incubation” value [1] is reported as “two major metabolic products”.
With CCC(C)n1ccnc1/C=C/C(=O)/C=C/c1sc(C)nc1C(F)(F)F (stereo not drawn) [Compd 28, (1E,4E)-1-(1-(sec-Butyl)-1H-imidazol-2-yl)-5-(2-methyl-4-(trifluoromethyl)thiazol-5-yl)penta-1,4-dien-3-one] the “Peak plasma concentration in molar units” value [2] was 5.27 µM, the “Acute in vivo toxicity (tolerability)” value (rats) was “without observed toxicity” and the “Lower cell population at G2 phase vs control, 16 h” value (PC-3 cells [3]; 5 μM, 16 h) was 10%. The “Higher cell population at G0/G1 phase vs control, 24 h” value (PC-3 cells [3]; 5 μM, 24 h) was 4%, the “Lower cell population at G2 phase vs control, 24 h” value (PC-3 cells [3]; 5 μM, 24 h) was 3% and the “Cell cycle phase of arrest” value (PC-3 cells [3]) was “cell cycle arrest at the G0/G1 phase”. For the same molecule, the “Major metabolic products detected after microsomal incubation” value [1] was “three major metabolic products”.
With CC(C)n1c(/C=C/C(=O)/C=C/c2ccccn2)nc2ccccc21 [Compd 58, (1E,4E)-1-(1-Isopropyl-1H-benzo[d]imidazol-2-yl)-5-(pyridin-2-yl)penta-1,4-dien-3-one] the “Time to death after oral dosing” value (rats) was roughly 72 h and the IC50 [4] was 0.03 to 0.12 µM.
In the case of COc1cc(/C=C/C(=O)CC(=O)/C=C/c2ccc(O)c(OC)c2)ccc1O [Curcumin], the IC50 (PC-3 cells [5]) is reported as 25.4 ± 2.15 µM, the IC50 (DU145 cells) is reported as 26.2 ± 0.65 µM and the IC50 (LNCaP cells) is reported as 13.6 ± 2.69 µM. For the same molecule, the “Area under curve (AUC)” value [6] was 2.85 ng·h/mL and the “Cell cycle phase of arrest” value (PC-3 cells [7]) was “G1/S phase”.
With CCCn1ccnc1/C=C/C(=O)/C=C/c1nc2ccccc2n1CCC [Compd 46, (1E,4E)-1-(1-Propyl-1H-benzo[d]imidazole-2-yl)-5-(1-propyl-1H-imidazole-2-yl)penta-1,4-dien-3-one] the “Time to death after oral dosing” value (rats) was “about 48 hours” and the “Cell cycle phase of arrest” value (PC-3 cells [3]) was “cell cycle arrest at the G0/G1 phase”.
